We go through 14 compounds from ChEMBL document CHEMBL2331353, “Synthesis and biological evaluation of some novel resveratrol amide derivatives as potential anti-tumor agents” (Eur J Med Chem, 2013).

The IC50 is the concentration that inhibits the measured activity by half.

The target in assay [1] is T1, Prostaglandin G/H synthase 2 (Mus musculus, UniProt Q05769).
T1 sequence (Q05769 whole entry): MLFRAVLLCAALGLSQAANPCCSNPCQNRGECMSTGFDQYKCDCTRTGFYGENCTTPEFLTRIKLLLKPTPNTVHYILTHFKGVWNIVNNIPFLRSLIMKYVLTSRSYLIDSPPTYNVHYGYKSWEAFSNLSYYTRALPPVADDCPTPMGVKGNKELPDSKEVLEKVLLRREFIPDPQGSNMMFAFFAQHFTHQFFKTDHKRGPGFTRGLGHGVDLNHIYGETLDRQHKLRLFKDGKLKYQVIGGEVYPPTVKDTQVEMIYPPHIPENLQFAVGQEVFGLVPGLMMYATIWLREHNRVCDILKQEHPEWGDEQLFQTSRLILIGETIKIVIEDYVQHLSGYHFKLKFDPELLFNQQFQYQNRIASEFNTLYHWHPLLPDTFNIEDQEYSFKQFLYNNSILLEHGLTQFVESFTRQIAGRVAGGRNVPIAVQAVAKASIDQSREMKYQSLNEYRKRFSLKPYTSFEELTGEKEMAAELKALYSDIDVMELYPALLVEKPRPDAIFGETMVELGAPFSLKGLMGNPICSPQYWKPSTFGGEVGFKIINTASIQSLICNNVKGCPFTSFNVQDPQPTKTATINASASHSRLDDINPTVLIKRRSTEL
As to the kind of experiment: Inhibition of COX-2 in mouse RAW264.7 cells assessed as decrease in LPS-induced PGE2 production. The class given is cell-based.

The target in assay [2] is T2, Prostaglandin G/H synthase 2 (Homo sapiens, UniProt P35354).
T2 sequence (P35354 whole entry): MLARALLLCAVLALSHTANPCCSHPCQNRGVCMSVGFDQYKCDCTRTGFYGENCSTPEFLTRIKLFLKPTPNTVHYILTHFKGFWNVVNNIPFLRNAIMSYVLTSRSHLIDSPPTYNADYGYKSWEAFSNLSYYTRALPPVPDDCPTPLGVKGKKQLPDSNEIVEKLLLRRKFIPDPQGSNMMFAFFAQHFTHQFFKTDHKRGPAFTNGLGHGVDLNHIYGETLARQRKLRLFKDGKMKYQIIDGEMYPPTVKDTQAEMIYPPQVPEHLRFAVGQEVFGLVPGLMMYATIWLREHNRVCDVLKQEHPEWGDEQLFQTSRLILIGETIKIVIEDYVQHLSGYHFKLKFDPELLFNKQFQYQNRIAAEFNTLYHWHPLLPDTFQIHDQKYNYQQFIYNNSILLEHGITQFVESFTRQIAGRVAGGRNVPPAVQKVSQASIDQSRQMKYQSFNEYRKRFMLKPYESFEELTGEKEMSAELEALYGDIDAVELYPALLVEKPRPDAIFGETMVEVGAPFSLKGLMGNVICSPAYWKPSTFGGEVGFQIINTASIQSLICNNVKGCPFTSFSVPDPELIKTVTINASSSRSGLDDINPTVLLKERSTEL
Briefly: Inhibition of COX-2 (unknown origin) by chemiluminescence assay.

Another assay relates to B16-F10. As to the kind of experiment: Antitumor activity against mouse B16F10 cells assessed as inhibition of cell proliferation after 48 hrs by MTT assay. The class given is functional, cell-based. Conditions: B16-F10, 48 h. In a few lines: (§1)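 Cells grown to log phase in RPMI 1640 with 10% FBS, seeded at 2×10^4 cells/mL and preincubated 24 h at 37 °C, 5% CO2. Compounds at preset concentrations added (6 wells), celecoxib as positive reference, 48 h exposure. MTT (2.5 mg/mL in PBS) for 4 h, then SDS/isobutanol/HCl extraction overnight at 37 °C. OD read at 570 nm. Triplicate wells per concentration, at least three independent runs.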
For orientation: Formazan colour is commonly taken as a measure of viable cells.

The target in assay [3] is Prostaglandin G/H synthase 1 (Homo sapiens, UniProt P23219). As to the kind of experiment: Inhibition of COX-1 (unknown origin) by chemiluminescence assay.
The test system of another assay is A549. As to the kind of experiment: Antitumor activity against human A549 cells assessed as inhibition of cell proliferation after 48 hrs by MTT assay. The class given is functional, cell-based. As to conditions: A549, 48 h. In short, it runs like this: as §1
Another assay has as its system MCF7. As to the kind of experiment: Antitumor activity against human MCF7 cells assessed as inhibition of cell proliferation after 48 hrs by MTT assay. The assay is classed as functional, cell-based. Conditions: MCF7, 48 h. In short, it runs like this:
as §1

Another assay concerns RAW264.7. As to the kind of experiment: Inhibition of LPS-induced COX-2 expression in mouse RAW264.7 cells at >0.5 uM treated for 15 mins before LPS challenge measured after 18 hrs by Western blot analysis. The assay is classed as functional, cell-based. In a few lines:
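RAW 264.7 cells (5×10^5) incubated 24 h in 12-well plates. Compound pretreatment at 0.5, 1.0 or 1.5 µM for 15 min, then LPS 1 µg/mL for 18 h. Cells lysed in lysis buffer. COX-2 protein detected by Western immunoblot.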
(In western blotting, separated proteins are transferred to a membrane and probed.)

Activity calls are given as the source filed them. The rule behind the calls is not given here.

Sequence of Prostaglandin G/H synthase 1 (P23219 whole entry): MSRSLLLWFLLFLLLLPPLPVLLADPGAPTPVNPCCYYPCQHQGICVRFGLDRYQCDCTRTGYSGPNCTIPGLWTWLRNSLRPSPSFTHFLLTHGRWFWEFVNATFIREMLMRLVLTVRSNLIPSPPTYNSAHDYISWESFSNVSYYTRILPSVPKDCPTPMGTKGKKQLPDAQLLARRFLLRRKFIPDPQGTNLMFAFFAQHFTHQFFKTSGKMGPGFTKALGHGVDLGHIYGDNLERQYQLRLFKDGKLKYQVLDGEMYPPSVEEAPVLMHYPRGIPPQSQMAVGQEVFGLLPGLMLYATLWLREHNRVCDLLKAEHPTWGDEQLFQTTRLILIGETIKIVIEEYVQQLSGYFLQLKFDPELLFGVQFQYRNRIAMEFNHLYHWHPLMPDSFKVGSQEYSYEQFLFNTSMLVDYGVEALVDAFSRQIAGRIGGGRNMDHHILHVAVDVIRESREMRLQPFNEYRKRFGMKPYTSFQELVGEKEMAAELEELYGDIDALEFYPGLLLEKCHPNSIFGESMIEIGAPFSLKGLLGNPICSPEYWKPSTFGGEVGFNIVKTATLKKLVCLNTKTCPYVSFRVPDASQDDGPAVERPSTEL

Consider `COc1ccc(/C=C/c2cc(OC)cc(OC)c2/C=C/C(=O)NCc2ccco2)cc1`, for which the IC50 amounted to 3.15 µM in assay [1]; 9.67 µM in assay [2]; 10.1 µM in the assay with B16-F10; 29.1 µM in assay [3]; 6.42 µM in the assay with A549; 5.42 µM with MCF7.
In the case of `CCCCNC(=O)/C=C/c1c(/C=C/c2ccc(OC)cc2)cc(OC)cc1OC`, the IC50 in assay [1] was 0.28 µM; in assay [2] it was 1.02 µM; in the assay on B16-F10, 2.08 µM; in assay [3], over 50 µM; with A549 it was 1.88 µM; in the assay with MCF7 it was 1.33 µM. Also, the inhibition entry in the assay on RAW264.7 is “Active”.
On to `C=CCN(CC=C)C(=O)/C=C/c1c(/C=C/c2ccc(OC)cc2)cc(OC)cc1OC`, for which the IC50 in assay [1] was determined as 3.28 µM; in assay [2], 8.01 µM; in the assay on B16-F10, 8.18 µM; in assay [3], 35 µM; in the assay with A549, 5.89 µM; in the assay on MCF7, 3.22 µM.
Regarding `COc1ccc(/C=C/c2cc(OC)cc(OC)c2/C=C/C(=O)N2CCC(C)CC2)cc1`, the IC50 in assay [1] was 8.09 µM; in assay [2], 10.3 µM; in the assay on B16-F10 it was 7.76 µM; in assay [3], over 50 µM; in the assay with A549, 7.2 µM; in the assay on MCF7, 6.45 µM.
As for `COc1ccc(/C=C/c2cc(OC)cc(OC)c2/C=C/C(=O)Nc2cc(OC)c(OC)c(OC)c2)cc1`, the IC50 in assay [1] is 2.1 µM; in assay [2] it was 6.66 µM; in the assay with B16-F10, 8.15 µM; in assay [3] it was over 50 µM; in the assay with A549, 5.14 µM; with MCF7, 7.01 µM.
As to `COc1ccc(/C=C/c2cc(OC)cc(OC)c2/C=C/C(=O)N2CCSCC2)cc1`, the half-inhibitory concentration (IC50) in assay [1] is 3.18 µM; in assay [2], 8.01 µM; in the assay with B16-F10 it was 8.1 µM; in assay [3] it was 45.2 µM; in the assay on A549 it was 5.4 µM; in the assay on MCF7, 2.76 µM.
Turning to `COc1ccc(/C=C/c2cc(OC)cc(OC)c2/C=C/C(=O)NC2CC2)cc1`, the IC50 is 7.05 µM in assay [1]; 13 µM in assay [2]; 10.2 µM in the assay with B16-F10; over 50 µM in assay [3]; 8.81 µM with A549; 3.94 µM with MCF7.
As for `COc1ccc(/C=C/c2cc(OC)cc(OC)c2/C=C/C(=O)NC2CCCCC2)cc1`, the IC50 in assay [1] is 1.98 µM; in assay [2], 5.09 µM; in the assay on B16-F10, 5.48 µM; in assay [3], over 50 µM; in the assay with A549 it was 3.61 µM; in the assay on MCF7, 2.63 µM.
With `COc1ccc(/C=C/c2cc(OC)cc(OC)c2/C=C/C(=O)O)cc1`, the IC50 in assay [1] was 3.01 µM; in assay [2] it was 6.89 µM; in the assay on B16-F10, 6.78 µM; in assay [3], over 50 µM; with A549, 5.46 µM; in the assay on MCF7, 6.1 µM.
In the case of `COc1ccc(/C=C/c2cc(OC)cc(OC)c2/C=C/C(=O)NCCCN2CCOCC2)cc1`, the IC50 in assay [1] was 3.68 µM; in assay [2], 8.92 µM; in the assay with B16-F10, 6.83 µM; in assay [3] it was over 50 µM; with A549, 4.22 µM; in the assay with MCF7, 4.15 µM.
Turning to `CCC(C)NC(=O)/C=C/c1c(/C=C/c2ccc(OC)cc2)cc(OC)cc1OC` (stereo not given), the IC50 in assay [1] was 2.09 µM; in assay [2], 4.56 µM; in the assay with B16-F10, 4.38 µM; in assay [3], over 50 µM; in the assay with A549, 3.95 µM; in the assay with MCF7 it was 3.43 µM.
Consider `CCCCCCCCNC(=O)/C=C/c1c(/C=C/c2ccc(OC)cc2)cc(OC)cc1OC`, for which the IC50 was 13.8 µM in assay [1]; 20.1 µM in assay [2]; 8.06 µM in the assay with B16-F10; over 50 µM in assay [3]; 8.66 µM in the assay with A549; 4.28 µM with MCF7.
In the case of `COc1ccc(/C=C/c2cc(OC)cc(OC)c2/C=C/C(=O)NCC(C)C)cc1`, the IC50 in assay [1] was 6.12 µM; in assay [2] it was 15.1 µM; in the assay with B16-F10, 12.7 µM; in assay [3] it was over 50 µM; in the assay on A549, 10.4 µM; in the assay on MCF7 it was 5.29 µM.
On to `COc1ccc(/C=C/c2cc(OC)cc(OC)c2/C=C/C(=O)NCCCCl)cc1`, for which the IC50 in assay [1] amounted to 0.39 µM; in assay [2], 1.27 µM; in the assay with B16-F10, 2.78 µM; in assay [3], 38.4 µM; in the assay on A549 it was 1.98 µM; in the assay with MCF7, 1.98 µM.
